The record followed here is PubChem BioAssay.

Structures are written as SMILES. The source made the active and inactive calls.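 Rule for the calls, unless noted: active = inhibition above 20% together with a positive visual image hit; inconclusive = visual image hit but inhibition not above 20%; inactive = no visual image hit.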

Test [1] in a line: inhibitors of TNFa-induced NFkB p65 translocation, primary screen, imaging, HUVEC, MLSMR starter and 10KST1 sets (AID 438).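 For inhibition: signal is the nuclear over cytoplasmic p65 intensity ratio per well.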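 Note: compound added about 3h40 before a 20 min TNFalpha stimulation.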 The note with it: HUVEC TNFa-induced p65 nuclear translocation; cell count: measured here: nuclei count (cytotoxicity indicator), at 2.08 µM; inhibition: at 2 µM, stronger effect = higher value, 0% TNFa-plus-vehicle, 100% no-TNFa wells.
Test [2] in a line: reduction of polyQ htt aggregates in cells – imaging, exon1htt(103Q)mCFP cells, high-content imaging, primary screen (AID 483;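 active = visual image review flags a hit and inhibition of aggregation exceeds 20%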;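 note: compound exposure lasted 3 days before fixation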;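 for nuclei count: percent of the per-plate median nuclei count of sample wells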). The following applies: exon1htt(103Q)mCFP cell line, aggregate imaging, at 2 µM; inhibition of aggregation: stronger effect = higher value; nuclei count: measured here: cell count, toxicity.
Test [3] can be described thus: endothelial E-selectin expression blockers – imaging, HUVEC, immunofluorescence, MLSMR starter and 10KST1 sets, primary screen (AID 487;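 active = visually confirmed hit in the image check and inhibition above 20%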;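 for inhibition: signal is fraction of cell area covered by stained E-selectin grains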;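 for nuclei count: 100% = median nuclei count of all wells on the same plate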). The following applies: HUVEC TNFalpha-induced E-selectin immunofluorescence imaging, at 2 µM; inhibition: stronger effect = higher value; nuclei count: measured here: cell number, toxicity.
Test [4] concerns the target Voltage-gated potassium channel subunit beta-2 (Rattus norvegicus) (UniProt P62483). Put plainly: inhibitors of rat Kvbeta2 reductase activity – biochemical, NADPH fluorescence, primary screen (AID 622;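 active = fluorescence slope higher than the sample average by over 3 SD, cut at about -0.22 in these data, passing the limit was not always enough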;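 note: slope of raw intensity against log time taken from 70 to 1610 s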). The note with it: recombinant KvBeta, 4-cyanobenzaldehyde reduction, at 10 µM, stronger effect = higher value.
Test [5] shares this target. Put plainly: enhancers of rat Kvbeta2 NADPH turnover – biochemical, NADPH fluorescence, primary screen (AID 623;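 active = NADPH fluorescence slope more negative than the mean of all samples by about 3 SD, 99.7% confidence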;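 note: fluorescence intensity change per second fitted from 20 to 320 s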). The note with it: Recombinant KvBeta, NADPH fluorescence decrease slope, 10 min; at 10 µM; stronger effect = lower value.
The target in test [6] is Muscarinic acetylcholine receptor M4 (Homo sapiens) (UniProt P08173). Put plainly: M4-linked GIRK flux change, two-sided – cell-based, HEK293 M4/GIRK, thallium flux, BTC-AM, M4 allosteric agonist project, primary screen (AID 625;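 active = fluorescence slope after compound addition differing from the mean of all tested samples at 99.7% confidence, mostly higher but some lower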;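 note: thallium influx through GIRK channels coupled to M4 in HEK293 cells with BTC-AM dye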). The note with it: at 10 µM, actives lie on both sides. In short, it runs like this: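 assay system = HEK293 cells with M4 receptor and GIRK channels | medium = pH 7.3 thallium assay buffer | doses = 10 µM final, single point | timing = cells overnight at 37 °C, BTC-AM loading 1 h, reads 2 min total | signal = BTC-AM fluorescence, 1 Hz kinetic reads | read-out = post-addition slope, 15–24 s, of baseline-normalized fluorescence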
Sequence of Muscarinic acetylcholine receptor M4 (Homo sapiens) (P08173 whole entry, looked up): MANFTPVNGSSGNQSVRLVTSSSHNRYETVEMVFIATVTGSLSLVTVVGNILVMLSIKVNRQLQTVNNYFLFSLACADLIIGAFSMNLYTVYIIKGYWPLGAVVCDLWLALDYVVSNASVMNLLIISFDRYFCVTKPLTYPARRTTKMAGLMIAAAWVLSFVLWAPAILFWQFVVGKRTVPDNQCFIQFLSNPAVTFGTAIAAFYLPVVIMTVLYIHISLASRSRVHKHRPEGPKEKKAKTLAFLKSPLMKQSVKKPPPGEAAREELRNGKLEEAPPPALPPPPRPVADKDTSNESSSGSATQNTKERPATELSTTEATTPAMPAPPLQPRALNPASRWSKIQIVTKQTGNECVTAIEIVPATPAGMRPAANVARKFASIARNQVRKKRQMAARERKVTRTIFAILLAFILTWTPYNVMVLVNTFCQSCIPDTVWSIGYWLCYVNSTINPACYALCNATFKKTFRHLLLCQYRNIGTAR

A short description of test [7]: blockers of RIG-like receptor reporter activation – cell-based, Sendai virus stimulus, luciferase, 10K MLSCN set, TLR/RLR signaling modifier project, primary screen (AID 602276;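 active = inhibition at or above 50% at 10 µM; inactive = inhibition below 50%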;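 note: firefly luciferase from ISG56 promoter only with Renilla not read in this screen; 0% = Sendai virus plus DMSO and 100% = medium plus DMSO without virus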). The following applies: HEK293 RL24 IRF3 luciferase reporter, at 10 µM, stronger effect = higher value. A general note: In a reporter assay the amount or activity of a reporter protein is the signal.
Test [8] can be described thus: TLR3 IRF3 reporter activation blockers – cell-based, poly I:C stimulus, luciferase, 10K MLSCN set, primary screen (AID 602277;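 active = inhibition of the reporter signal at or above 50%; inactive = inhibition below 50%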). The note with it: HEK293-TLR3 RL24 IRF3 luciferase reporter, at 10 µM, stronger effect = higher value.

Sequence of Voltage-gated potassium channel subunit beta-2 (Rattus norvegicus) (P62483 whole entry, looked up): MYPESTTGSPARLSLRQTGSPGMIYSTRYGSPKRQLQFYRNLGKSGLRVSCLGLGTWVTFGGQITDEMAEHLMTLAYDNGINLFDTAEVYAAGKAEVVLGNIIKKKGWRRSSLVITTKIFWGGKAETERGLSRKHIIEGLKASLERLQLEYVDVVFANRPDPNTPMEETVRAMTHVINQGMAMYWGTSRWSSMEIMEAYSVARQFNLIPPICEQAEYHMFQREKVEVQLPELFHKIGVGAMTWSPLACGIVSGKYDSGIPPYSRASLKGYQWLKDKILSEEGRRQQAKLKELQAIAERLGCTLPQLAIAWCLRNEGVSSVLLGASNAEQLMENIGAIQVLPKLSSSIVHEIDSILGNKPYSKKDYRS

For the molecule `Cc1cccc(-n2nnc(C(=O)NCc3ccccc3)c2N)c1`, the cell count in test [1] is 477. The inhibition (usually the change of the read-out against control, counted positive when it falls) in test [1] is 2.1% (inactive); in test [3], -2.7% (inactive); in test [7], 9.81% (inactive); in test [8] it was 9.19% (inactive). Moreover, the inhibition of aggregation in test [2] is -17.4% (inactive). In addition, the nuclei count in test [2] is 116%; in test [3] it was 106%. Also, the fluorescence slope in test [4] is -0.461 (inactive); in test [6], 0.0054 (inactive). For the same molecule, in test [5], the NADPH fluorescence slope is -0.000212 (inactive).
For the molecule `O=C(c1ccc(NS(=O)(=O)c2cccs2)cc1)N1CCCCC1`, in test [1], the cell count was found to be 287. Besides, the inhibition in test [1] was 5% (inactive); in test [3], -31.7% (inactive); in test [7] it was 0.00146% (inactive); in test [8], -12.6% (inactive). In test [2], the inhibition of aggregation is -0.8% (inactive). Further, the nuclei count in test [2] came to 74.9%; in test [3] it was 96.5%. Further, the fluorescence slope in test [4] is -0.474 (inactive); in test [6], 0.00524 (inactive). Also, in test [5], the NADPH fluorescence slope was -3.6e-05 (inactive).
Consider `Cn1cccc1C(=O)NC(=O)CSc1nnc(C2CC2)n1-c1ccccc1`, for which the cell count in test [1] was 670. For the same molecule, the inhibition in test [1] is -2% (inactive); in test [3] it was 27.3% (inactive); in test [7], 26.6% (inactive); in test [8] it was 9.42% (inactive). For the same molecule, in test [2], the inhibition of aggregation was -30.7% (inactive). Also, the nuclei count in test [2] came to 93.6%; in test [3], 62.6%. Also, the fluorescence slope is -0.589 (inactive) in test [4] and 0.00691 (inactive) in test [6]. Also, the NADPH fluorescence slope in test [5] was 4.6e-06 (inactive).
In the case of `CCN(CC)C(=O)CSc1nc2ccc(NC(=O)CSc3nccn3C)cc2s1`, the cell count in test [1] came to 729. For the same molecule, the inhibition in test [1] is -2.4% (inactive); in test [3], 19.3% (inactive); in test [7], -9.79% (inactive); in test [8], -19.1% (inactive). Also, the inhibition of aggregation in test [2] was -36.9% (inactive). The nuclei count in test [2] was 116%; in test [3], 94.3%. In addition, the fluorescence slope in test [4] is -0.577 (inactive); in test [6], 0.00661 (inactive). Moreover, in test [5], the NADPH fluorescence slope was -1.3e-05 (inactive).
On to `CCNc1oc(COc2ccccc2F)nc1C#N`, for which, in test [1], the cell count came to 318. In addition, the inhibition in test [1] was 14.7% (inactive); in test [3] it was -8.8% (inactive); in test [7], 0.938% (inactive); in test [8], -48.6% (inactive). Further, the inhibition of aggregation in test [2] was -13.4% (inactive). Further, the values for the nuclei count in test [2] and in test [3] were 106% and 94.1%, respectively. The fluorescence slope is -0.578 (inactive) in test [4] and 0.00601 (inactive) in test [6]. In addition, the NADPH fluorescence slope in test [5] is -2.3e-07 (inactive).
`CC(C)CCNC(=O)NC(=O)CN1C(=O)NC2(CCCCC2)C1=O`: the cell count in test [1] is 560. Moreover, the inhibition was -14.9% (inactive) in test [1], -209% (inactive) in test [3], -8.08% (inactive) in test [7] and -2.49% (inactive) in test [8]. Also, the inhibition of aggregation in test [2] was 13.2% (inactive). In addition, the results for the nuclei count in test [2] and in test [3] were 106% and 87%, respectively. In addition, the fluorescence slope was -0.498 (inactive) in test [4] and 0.00636 (inactive) in test [6]. Besides, the NADPH fluorescence slope in test [5] was 7.2e-05 (inactive).
As to `CCc1nc(N[C@@H](Cc2c[nH]c3ccccc23)C(=O)O)c2oc3ccccc3c2n1`, the cell count in test [1] amounted to 570. Besides, the inhibition in test [1] is -0.4% (inactive); in test [3], -59.6% (inactive); in test [7], 10.8% (inactive); in test [8] it was 9.74% (inactive). Moreover, in test [2], the inhibition of aggregation is -19.4% (inactive). For the same molecule, the results for the nuclei count in test [2] and in test [3] were 101% and 98.6%, respectively. Further, the fluorescence slope was -0.4 (inactive) in test [4] and 0.00556 (inactive) in test [6]. Moreover, in test [5], the NADPH fluorescence slope was 4.2e-05 (inactive).
With `COc1cc(C(=O)N2CCCC(c3nc(-c4cccs4)no3)C2)cc(OC)c1OC` (centres undefined), in test [1], the cell count turned out to be 709. Also, the inhibition in test [1] is -19.4% (inactive); in test [3] it was -30.6% (inactive); in test [7], 13.5% (inactive); in test [8], 12.8% (inactive). Further, the inhibition of aggregation in test [2] is 4.4% (inactive). Also, the figures for the nuclei count in test [2] and in test [3] were 89% and 101%, respectively. Besides, the fluorescence slope is -0.508 (inactive) in test [4] and 0.00584 (inactive) in test [6]. Further, the NADPH fluorescence slope in test [5] was -0.000226 (inactive).
In the case of `Cc1ccc(S(=O)(=O)Cc2ccc(C(=O)NCCCN3CCN(C)CC3)o2)cc1`, the cell count in test [1] came out at 597. Further, the inhibition is 2.3% (inactive) in test [1], 22.2% (inactive) in test [3], 14.1% (inactive) in test [7] and 100% (active) in test [8]. Besides, the inhibition of aggregation in test [2] was -11.8% (inactive). The figures for the nuclei count in test [2] and in test [3] were 101% and 115%, respectively. Moreover, the fluorescence slope in test [4] was -0.517 (inactive); in test [6], 0.00533 (inactive). The NADPH fluorescence slope in test [5] is 1.7e-05 (inactive).
Take `O=C(COc1ccccc1Cl)N1CCCC1`: the cell count in test [1] was 236. Besides, the inhibition in test [1] was 11.7% (inactive); in test [3], -66.3% (inactive); in test [7] it was -16% (inactive); in test [8] it was -18.4% (inactive). Further, the inhibition of aggregation in test [2] was -1.6% (inactive). Also, the nuclei count came out at 83.7% in test [2] and 152% in test [3]. The fluorescence slope in test [4] was -0.528 (inactive); in test [6], 0.00495 (inactive). Also, the NADPH fluorescence slope in test [5] was 2.9e-05 (inactive).
As for `O=C(NCc1ccco1)c1noc2c1CCCCC2`, the cell count in test [1] worked out at 245. The inhibition in test [1] is 1.3% (inactive); in test [3] it was -32.5% (inactive); in test [7], -4% (inactive); in test [8], -51.6% (inactive). Also, the inhibition of aggregation in test [2] was 1.9% (inactive). Moreover, the values for the nuclei count in test [2] and in test [3] were 103% and 117%, respectively. For the same molecule, the fluorescence slope is -0.549 (inactive) in test [4] and 0.00608 (inactive) in test [6]. The NADPH fluorescence slope in test [5] is -2.4e-05 (inactive).
With `CCc1nc(SCC(=O)Nc2nccs2)c2oc3ccccc3c2n1`, the cell count in test [1] was found to be 347. Moreover, the inhibition in test [1] was 4% (inactive); in test [3] it was -14.6% (inactive); in test [7], 1.9% (inactive); in test [8] it was -8.08% (inactive). Besides, the inhibition of aggregation in test [2] is 12.5% (inactive). For the same molecule, the values for the nuclei count in test [2] and in test [3] were 104% and 116%, respectively. Further, the fluorescence slope was -0.283 (inactive) in test [4] and 0.00667 (inactive) in test [6]. In addition, in test [5], the NADPH fluorescence slope is -2.5e-06 (inactive).
On to `Cc1cccc(OCC(=O)N2CCC(c3ccccc3)C2)c1` (centres undefined), for which the cell count in test [1] was determined as 380. Moreover, the inhibition in test [1] was 4.3% (inactive); in test [3], -6.3% (inactive); in test [7], -65.5% (inactive); in test [8], -177% (inactive). The inhibition of aggregation in test [2] was -13.6% (inactive). The nuclei count in test [2] worked out at 101%; in test [3], 115%. In addition, the fluorescence slope in test [4] was -0.426 (inactive); in test [6], 0.0091 (inactive). In test [5], the NADPH fluorescence slope is 1.1e-05 (inactive).
On to `CCOC(=O)CNC(=O)CSc1ncnc2c1cnn2-c1ccccc1`, for which, in test [1], the cell count came to 564. The inhibition in test [1] is -9.2% (inactive); in test [3], -69.6% (inactive); in test [7], 7.97% (inactive); in test [8] it was 8.26% (inactive). Besides, in test [2], the inhibition of aggregation was -10.3% (inactive). The figures for the nuclei count in test [2] and in test [3] were 113% and 118%, respectively. In addition, the fluorescence slope in test [4] was -0.562 (inactive); in test [6] it was 0.00493 (inactive). Also, the NADPH fluorescence slope in test [5] is 3.9e-05 (inactive).
